# Calls of active or inactive are those of the source. No cut-off for these calls is given here.
# Key:
# [1] = target: T1, 2-Hydroxyacid oxidase 1 (Homo sapiens) (UniProt Q9UJM8); assay: (§1) Inhibition of N-terminal His-tagged human recombinant glycolate oxidase expressed in Escherichia coli BL21 (DE3) cells using glycolate as substrate at 20 uM preincubated for 5 mins followed by substrate addition and measured after 1 min in the presence of DCHBS by horseradish peroxidase coupled colorimetric method relative to control; conditions: time 6.0 min
# T1 sequence (whole entry): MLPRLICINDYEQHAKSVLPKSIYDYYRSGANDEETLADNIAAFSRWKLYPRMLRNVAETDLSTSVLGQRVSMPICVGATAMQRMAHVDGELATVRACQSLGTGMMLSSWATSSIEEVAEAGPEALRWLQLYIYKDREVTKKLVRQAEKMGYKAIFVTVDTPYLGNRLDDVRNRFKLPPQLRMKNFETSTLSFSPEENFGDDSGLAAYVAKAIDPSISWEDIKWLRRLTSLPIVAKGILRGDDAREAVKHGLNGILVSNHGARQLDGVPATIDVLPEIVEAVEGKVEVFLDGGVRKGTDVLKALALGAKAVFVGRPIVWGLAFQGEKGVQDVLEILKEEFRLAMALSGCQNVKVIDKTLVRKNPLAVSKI
# [2] = target: T2, 2-Hydroxyacid oxidase 1 (Mus musculus) (UniProt Q9WU19); assay: as §1, with “mouse” for “human”; conditions: time 6.0 min
# T2 sequence (whole entry): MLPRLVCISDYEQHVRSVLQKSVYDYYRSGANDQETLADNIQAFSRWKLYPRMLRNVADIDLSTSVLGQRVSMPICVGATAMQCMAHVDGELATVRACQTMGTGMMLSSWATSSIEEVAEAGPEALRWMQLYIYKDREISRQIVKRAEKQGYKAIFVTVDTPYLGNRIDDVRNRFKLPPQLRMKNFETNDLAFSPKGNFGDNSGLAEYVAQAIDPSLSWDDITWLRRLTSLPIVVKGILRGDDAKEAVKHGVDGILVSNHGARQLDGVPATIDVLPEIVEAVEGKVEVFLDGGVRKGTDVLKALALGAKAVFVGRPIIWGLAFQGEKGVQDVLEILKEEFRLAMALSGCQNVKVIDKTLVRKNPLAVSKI
# [3] = target: T3, L-lactate dehydrogenase A chain (Homo sapiens, UniProt P00338); assay: Inhibition of human recombinant LDHA using pyruvate as substrate preincubated for 10 mins followed by substrate addition and measured every 60 sec for 10 mins in the presence of NADH by fluorescence assay
# [4] = target: T4, L-lactate dehydrogenase B chain (Homo sapiens, UniProt P07195); assay: Inhibition of human recombinant LDHB using pyruvate as substrate preincubated for 10 mins followed by substrate addition and measured every 60 sec for 10 mins in the presence of NADH by fluorescence assay
# T4 sequence (P07195 whole entry): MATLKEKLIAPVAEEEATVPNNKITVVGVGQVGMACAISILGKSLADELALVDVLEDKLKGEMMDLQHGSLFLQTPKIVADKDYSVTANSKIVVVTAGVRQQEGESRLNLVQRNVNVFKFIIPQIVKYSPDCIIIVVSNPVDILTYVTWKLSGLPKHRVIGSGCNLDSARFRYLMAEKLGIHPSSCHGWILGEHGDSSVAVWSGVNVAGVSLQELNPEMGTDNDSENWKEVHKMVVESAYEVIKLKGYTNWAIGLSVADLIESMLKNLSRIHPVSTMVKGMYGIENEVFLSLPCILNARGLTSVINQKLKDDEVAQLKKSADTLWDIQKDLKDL
# [5] = test system: Hepatocyte; assay: Inhibition of GO/LDHA in hyperoxaluric-primary hepatocyte isolated from Agxt1 knockdown PH1 C57BL/6 mouse assessed as relative oxalate output at 10 uM measured at 24 hrs in the presence of glycolate relative to control; assay type: cell-based
# Procedure, shortened: (§2)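 Agxt1-/- mouse primary hepatocytes cultured with 5 mM glycolate, inhibitor at 10 μM; extracellular oxalate measured by colorimetric kit 24 and 48 h after inhibitor addition; relative oxalate = oxalate with inhibitor over oxalate without inhibitor; negative values mean below detection limit; mean of three/four replicates ± SD.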
# [6] = test system: Hepatocyte; assay: Inhibition of GO/LDHA in hyperoxaluric-primary hepatocyte isolated from Agxt1 knockdown PH1 C57BL/6 mouse assessed as relative oxalate output at 10 uM measured at 48 hrs in the presence of glycolate relative to control; assay type: cell-based; procedure, shortened: as §2
# [7] = test system: Hepatocyte; assay: Cytotoxicity against hyperoxaluric-primary hepatocyte isolated from Hoga1-knockdown PH3 C57BL/6 mouse assessed as cell death at 10 uM by MTS assay; assay type: toxicity, cell-based; conditions: hepatocytes, Hoga1-knockdown PH3, 10 µM
# Procedure, shortened: (§3)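 Primary hepatocytes from Agxt1-/- (PH1, 5 mM glycolate), Grhpr-/- (PH2, 10 mM glycolate) or Hoga1-/- (PH3, 10 mM hydroxyproline) mice, incubated with inhibitor at 10 μM; viability followed through the oxalate assay by MTS tetrazolium method.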
# [8] = test system: Hepatocyte; assay: Cytotoxicity against hyperoxaluric-primary hepatocyte isolated from Grhpr-knockdown PH2 C57BL/6 mouse assessed as cell death at 10 uM by MTS assay; assay type: toxicity, cell-based; conditions: hepatocytes, Grhpr-knockdown PH2 (primary hyperoxaluria type 2); procedure, shortened: as §3
# [9] = test system: Hepatocyte; assay: Cytotoxicity against hyperoxaluric-primary hepatocyte isolated from Agxt1-knockdown PH1 C57BL/6 mouse assessed as cell death at 10 uM by MTS assay; assay type: toxicity, cell-based; conditions: hepatocytes, Agxt1-knockdown PH1, 10 µM; procedure, shortened: as §3
# [10] = target: T5, 2-Hydroxyacid oxidase 1 (Mus musculus, UniProt Q9WU19); assay: Inhibition of N-terminal His-tagged mouse recombinant glycolate oxidase expressed in Escherichia coli BL21 (DE3) cells using glycolate as substrate preincubated for 10 mins followed by substrate addition and measured after 10 mins by Amplex red and horseradish peroxidase based fluorescence assay
# T5 sequence (Q9WU19 whole entry): T2 sequence (whole entry)
# [11] = target: T6, 2-Hydroxyacid oxidase 1 (Homo sapiens, UniProt Q9UJM8); assay: (§4) Non-competitive mixed inhibition of N-terminal His-tagged human recombinant glycolate oxidase expressed in Escherichia coli BL21 (DE3) cells assessed as inhibition constant using varying concentration of glycolate as substrate measured every 60 sec for 15 mins by Amplex red and horseradish peroxidase based fluorescence assay
# T6 sequence (Q9UJM8 whole entry): T1 sequence (whole entry)
# [12] = target: T5, 2-Hydroxyacid oxidase 1; assay: as §4, with “mouse” for “human”
# [13] = target: T3, L-lactate dehydrogenase A chain; assay: Non-competitive inhibition of human recombinant LDHA assessed as inhibition constant using varying concentration of pyruvate as substrate preincubated for 10 mins followed by substrate addition and measured every 60 sec for 10 mins in the presence of NADH by fluorescence assay
# [14] = target: T4, L-lactate dehydrogenase B chain; assay: Non-competitive inhibition of human recombinant LDHB assessed as inhibition constant using varying concentration of pyruvate as substrate preincubated for 10 mins followed by substrate addition and measured every 60 sec for 10 mins in the presence of NADH by fluorescence assay
# [15] = target: T2, 2-Hydroxyacid oxidase 1 (Mus musculus); assay: Non-competitive mixed inhibition of N-terminal His-tagged mouse recombinant glycolate oxidase expressed in Escherichia coli BL21 (DE3) cells assessed as decrease in Vmax with increase in apparent Km using glycolate as substrate upto 60 microM
# [16] = test system: Hepatocyte; assay: Inhibition of GO/LDHA in hyperoxaluric-primary hepatocyte isolated from Agxt1 knockdown PH1 C57BL/6 mouse assessed as reduction in extracellular oxalate concentration at 10 uM measured at 48 hrs in the presence of glycolate relative to control; assay type: cell-based; set-up: scale not given: the % may be the effect or the level left; procedure, shortened: as §2
# [17] = Inhibition of GO/LDHA in hyperoxaluric-primary hepatocyte isolated from Agxt1 knockdown PH1 C57BL/6 mouse measured at 24 hrs in the presence of 5 mM glycolate; assay type: cell-based
# Procedure, shortened: (§5)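 Agxt1-/- hepatocytes with 5 mM glycolate; eight inhibitor concentrations per replicate; extracellular oxalate measured colorimetrically at 24 or 48 h; EC50 as mean of three/four replicates ± SD.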
# [18] = Inhibition of GO/LDHA in hyperoxaluric-primary hepatocyte isolated from Grhpr-knockdown PH2 C57BL/6 mouse measured at 24 hrs in the presence of 10 mM glycolate; assay type: cell-based
# Procedure, shortened: (§6)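 Grhpr-/- hepatocytes with 10 mM glycolate; eight inhibitor concentrations per replicate; colorimetric extracellular oxalate at 24 or 48 h; EC50 as mean of three/four replicates ± SD.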
# [19] = Inhibition of GO/LDHA in hyperoxaluric-primary hepatocyte isolated from Agxt1 knockdown PH1 C57BL/6 mouse measured at 48 hrs in the presence of 5 mM glycolate; assay type: cell-based; procedure, shortened: as §5
# [20] = Inhibition of GO/LDHA in hyperoxaluric-primary hepatocyte isolated from Grhpr-knockdown PH2 C57BL/6 mouse measured at 48 hrs in the presence of 10 mM glycolate; assay type: cell-based; procedure, shortened: as §6
# [21] = test system: HEK293; assay: Cytotoxicity against HEK293 cells assessed as reduction in cell viability upto 50 uM measured after 48 hrs by MTT assay; assay type: toxicity, cell-based; conditions: human, hek293, 48 h
# [22] = target: T6, 2-Hydroxyacid oxidase 1; assay: Inhibition of N-terminal His-tagged human recombinant glycolate oxidase expressed in Escherichia coli BL21 (DE3) cells using glycolate as substrate preincubated for 10 mins followed by substrate addition and measured after 10 mins by Amplex red and horseradish peroxidase based fluorescence assay
# [23] = test system: Hepatocyte; assay: Inhibition of GO/LDHA in hyperoxaluric-primary hepatocyte isolated from Grhpr-knockdown PH2 C57BL/6 mouse assessed as relative oxalate output at 10 uM measured at 24 hrs in the presence of glycolate relative to control; assay type: cell-based
# Procedure, shortened: (§7)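 Grhpr-/- mouse primary hepatocytes cultured with 10 mM glycolate, inhibitor at 10 μM; extracellular oxalate determined colorimetrically at 24 and 48 h post-treatment, expressed relative to untreated medium (RO); negative RO means below detection limit; three/four replicates, mean ± SD.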
# [24] = test system: Hepatocyte; assay: Inhibition of GO/LDHA in hyperoxaluric-primary hepatocyte isolated from Grhpr-knockdown PH2 C57BL/6 mouse assessed as relative oxalate output at 10 uM measured at 48 hrs in the presence of glycolate relative to control; assay type: cell-based; procedure, shortened: as §7
# [25] = test system: Hepatocyte; assay: Inhibition of GO/LDHA in hyperoxaluric-primary hepatocyte isolated from Hoga1-knockdown PH3 C57BL/6 mouse assessed as relative oxalate output at 10 uM measured at 24 hrs in the presence of hydroxyproline relative to control; assay type: cell-based
# Procedure, shortened: (§8)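 Hoga1-/- mouse primary hepatocytes challenged with 10 mM hydroxyproline, inhibitor 10 μM; extracellular oxalate measured by colorimetric kit 24 and 48 h after dosing, given as ratio to oxalate without inhibitor; negative values are below detection limit; mean of three/four replicates ± SD.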
# [26] = test system: Hepatocyte; assay: Inhibition of GO/LDHA in hyperoxaluric-primary hepatocyte isolated from Hoga1-knockdown PH3 C57BL/6 mouse assessed as relative oxalate output at 10 uM measured at 48 hrs in the presence of hydroxyproline relative to control; assay type: cell-based; procedure, shortened: as §8
# [27] = target: T3, L-lactate dehydrogenase A chain; assay: Inhibition of human recombinant LDHA using pyruvate as substrate at 10 uM preincubated for 10 mins followed by substrate addition and measured every 60 sec for 10 mins in the presence of NADH by fluorescence assay relative to control; conditions: time 20.0 min
# Procedure, shortened: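 Recombinant human LDHA or LDHB (0.015 U/mL) with NADH 150 μM and inhibitor 10 μM in 50 mM phosphate pH 7, 10 min rt baseline read; pyruvate 1 mM added, NADH fluorescence (ex 340/em 460 nm) read every 60 s for 10 min; baseline-corrected slope versus 100% activity control; four replicates.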
inhibition [1] [%],inhibition [2] [%],IC50 [3] [µM],IC50 [4] [µM],IC50 [10] [µM],SMILES,fold change (FC) [5],Activity [7],Activity [8],Activity [9],Activity [21],fold change (FC) [23],fold change (FC) [24],fold change (FC) [25],fold change (FC) [26],further results
< 50,< 50,2.5,3.3,–,N.O=C(O)c1cc(-c2ccc(CNCc3ccccc3)o2)ccc1O,0.18,Non-Toxic,Non-Toxic,Non-Toxic,–,–,–,–,–,fold change (FC) [6]: 0.63
< 50,< 50,–,–,–,COc1ccc(CNCc2ccc(-c3ccc(O)c(C(=O)O)c3)o2)cc1,–,–,–,–,–,–,–,–,–,inhibition [27]: 18%
< 50,< 50,8,–,–,O=C(O)c1cc(-c2ccc(CNCc3ccc([N+](=O)[O-])cc3)o2)ccc1O,–,–,–,–,–,–,–,–,–,–
–,–,1.5,5.9,5.4,N.O=C(O)c1cc(-c2ccc(CNc3ccc([N+](=O)[O-])cc3)o2)ccc1O,0.04,Non-Toxic,Non-Toxic,Non-Toxic,Non-Toxic,0.6,0.88,0.18,0.1,IC50 [22]: 10.3 µM; fold change (FC) [6]: 0.5; Activity [16]: 50%; EC50 [17]: 0.6 µM; EC50 [19]: 1.6 µM
< 50,< 50,–,–,–,O=C(O)c1cc(-c2ccc(CNCc3ccc(O)cc3)o2)ccc1O,–,–,–,–,–,–,–,–,–,inhibition [27]: 18%

# The next lines start with the compound.
SMILES,inhibition [1] [%],inhibition [2] [%],IC50 [3] [µM],IC50 [4] [µM],IC50 [10] [µM],fold change (FC) [5],Activity [7],Activity [8],Activity [9],Activity [21],fold change (FC) [23],fold change (FC) [24],fold change (FC) [25],fold change (FC) [26],further results
O=Cc1ccc(-c2ccc(O)c(C(=O)O)c2)o1,–,–,–,29,14.4,–,Non-Toxic,Non-Toxic,Non-Toxic,Non-Toxic,–,–,–,–,Ki [11]: 18.2 µM; Ki [12]: 7.9 µM; Ki [13]: 1.4 µM; Ki [14]: 12.9 µM; inhibition [15]: Active; Activity [16]: 60%; EC50 [17]: 3.5 µM; EC50 [18]: 1.8 µM; EC50 [19]: 8.4 µM; EC50 [20]: 1.9 µM
O=C(O)c1cc(-c2ccc(CNCc3cccnc3)o2)ccc1O,< 50,< 50,–,–,–,–,–,–,–,–,–,–,–,–,–
CCN(CC)CC.O=C(O)c1cc(-c2ccc(CN(Cc3ccccc3)Cc3ccco3)o2)ccc1O,–,–,2.3,4.3,8,-0.09,Non-Toxic,Non-Toxic,Non-Toxic,–,0.31,0.34,0.22,0.3,IC50 [22]: 16.8 µM; fold change (FC) [6]: 0.42; Activity [16]: 60%; EC50 [17]: 0.5 µM; EC50 [19]: 0.6 µM
COc1cccc2c1C(=O)c1c(O)c3c(c(O)c1C2=O)C[C@@](O)(C(=O)CO)C[C@@H]3O[C@H]1C[C@H](N)[C@H](O)[C@H](C)O1 [DOXORUBICIN],–,–,–,–,–,–,–,–,–,Non-Toxic,–,–,–,–,–
CC(C)(C)C(O)/C=C/c1ccc2c(c1)OCO2 (configuration not stated) [STIRIPENTOL],–,–,–,–,–,–,Non-Toxic,Non-Toxic,Non-Toxic,–,0.27,0.33,0.7,0.49,–
O=C(O)c1cc(-c2ccc(CN3CCCCC3)o2)ccc1O,< 50,< 50,–,–,–,–,–,–,–,–,–,–,–,–,–
C#CCN(Cc1ccc(-c2ccc(O)c(C(=O)O)c2)o1)Cc1ccc(-c2ccc(O)c(C(=O)O)c2)o1.N.N,–,–,1.6,2.3,0.8,0.44,Non-Toxic,Non-Toxic,Non-Toxic,Non-Toxic,0.2,0.25,0.21,0.52,IC50 [22]: 2 µM

# Reference: ChEMBL document CHEMBL5120856, “New salicylic acid derivatives, double inhibitors of glycolate oxidase and lactate dehydrogenase, as effective agents decreasing oxalate production” (Eur J Med Chem, 2022)
